# In ChEMBL document CHEMBL5252513, “Identification of a Benzoisoxazoloazepine Inhibitor (CPI-0610) of the Bromodomain and Extra-Terminal (BET) Family as a Candidate for Human Clinical Trials” (J Med Chem, 2016):
# pIC50: −log10 of the molar value. Active and inactive are the calls of the source. No cut-off for these calls is given here.
# Tests used:
# [1] = Toxicity against BALB/c mouse plasma xenografted with human MV4-11 cells assessed as body weight loss at 30 mg/kg,po QD for 28 days; format: organism-based; conditions: in vivo, 672 h, time 28 day
# Method in brief: (§1)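 Body weight change (%) followed in MV-4-11 AML mouse xenograft during 28 days of oral single-agent dosing (30 mg/kg once or twice daily, 60 mg/kg once daily), vehicle PO BID as control.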
# [2] = AUC (0 to infinity) in mouse at 10 mg/kg,sc; format: ADME, organism-based; set-up: dose 10 mg/kg, route sc; conditions: in vivo
# [3] = Cmax in rat at 5 mg/kg,po; format: ADME, organism-based; set-up: dose 5 mg/kg, route po; conditions: in vivo
# [4] = target: T1, Peregrin (Homo sapiens, UniProt P55201); assay: Binding affinity to BRPF1 bromodomain (unknown origin) incubated for 60 mins by TR-FRET assay
# T1 sequence (P55201 whole entry): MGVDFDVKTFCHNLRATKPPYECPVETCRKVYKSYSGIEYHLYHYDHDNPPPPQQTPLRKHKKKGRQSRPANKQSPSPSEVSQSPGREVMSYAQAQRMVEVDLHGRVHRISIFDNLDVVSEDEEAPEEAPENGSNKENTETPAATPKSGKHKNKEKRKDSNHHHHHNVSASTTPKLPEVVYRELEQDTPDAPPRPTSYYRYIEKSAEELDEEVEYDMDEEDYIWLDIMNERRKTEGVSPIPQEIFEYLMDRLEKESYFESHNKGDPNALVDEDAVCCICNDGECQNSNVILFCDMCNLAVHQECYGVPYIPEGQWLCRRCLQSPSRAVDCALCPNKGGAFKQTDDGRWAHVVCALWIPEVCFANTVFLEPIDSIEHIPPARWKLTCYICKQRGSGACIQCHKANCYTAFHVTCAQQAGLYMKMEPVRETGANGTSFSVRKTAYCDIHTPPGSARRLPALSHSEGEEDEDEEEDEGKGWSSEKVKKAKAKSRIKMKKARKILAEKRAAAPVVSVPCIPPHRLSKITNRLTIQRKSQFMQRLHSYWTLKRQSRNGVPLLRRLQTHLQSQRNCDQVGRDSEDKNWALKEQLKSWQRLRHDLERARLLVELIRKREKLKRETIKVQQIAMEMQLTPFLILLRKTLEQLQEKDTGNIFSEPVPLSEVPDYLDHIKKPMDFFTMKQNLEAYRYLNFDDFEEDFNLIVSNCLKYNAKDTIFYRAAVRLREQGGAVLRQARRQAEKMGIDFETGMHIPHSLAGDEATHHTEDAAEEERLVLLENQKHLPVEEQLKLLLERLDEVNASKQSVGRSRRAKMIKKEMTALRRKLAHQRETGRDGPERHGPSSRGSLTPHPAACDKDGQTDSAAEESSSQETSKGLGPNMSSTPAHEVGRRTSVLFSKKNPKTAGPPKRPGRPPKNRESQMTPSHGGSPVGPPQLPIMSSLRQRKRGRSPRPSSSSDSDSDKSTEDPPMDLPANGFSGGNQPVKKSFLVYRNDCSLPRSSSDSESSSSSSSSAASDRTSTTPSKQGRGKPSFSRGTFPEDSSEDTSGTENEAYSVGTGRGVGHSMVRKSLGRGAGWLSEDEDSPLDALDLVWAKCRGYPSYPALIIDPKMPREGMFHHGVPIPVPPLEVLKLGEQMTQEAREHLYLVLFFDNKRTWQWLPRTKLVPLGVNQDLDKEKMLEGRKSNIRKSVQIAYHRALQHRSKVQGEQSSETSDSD
# [5] = Tmax in human patient with progression lymphoma at 300 mg,po QD consecutively for 14 days; format: ADME; conditions: in vivo, time 14 day
# [6] = Half life in rat plasma at 1 mg/kg,iv; format: ADME, organism-based
# [7] = target: SWI/SNF-related matrix-associated actin-dependent regulator of chromatin subfamily A member 4 (Homo sapiens, UniProt P51532); assay: Displacement of biotinylated JQ1 from BRG1 bromodomain (unknown origin) incubated for 20 mins by AlphaLISA assay
# Chain of SWI/SNF-related matrix-associated actin-dependent regulator of chromatin subfamily A member 4 (P51532 whole entry): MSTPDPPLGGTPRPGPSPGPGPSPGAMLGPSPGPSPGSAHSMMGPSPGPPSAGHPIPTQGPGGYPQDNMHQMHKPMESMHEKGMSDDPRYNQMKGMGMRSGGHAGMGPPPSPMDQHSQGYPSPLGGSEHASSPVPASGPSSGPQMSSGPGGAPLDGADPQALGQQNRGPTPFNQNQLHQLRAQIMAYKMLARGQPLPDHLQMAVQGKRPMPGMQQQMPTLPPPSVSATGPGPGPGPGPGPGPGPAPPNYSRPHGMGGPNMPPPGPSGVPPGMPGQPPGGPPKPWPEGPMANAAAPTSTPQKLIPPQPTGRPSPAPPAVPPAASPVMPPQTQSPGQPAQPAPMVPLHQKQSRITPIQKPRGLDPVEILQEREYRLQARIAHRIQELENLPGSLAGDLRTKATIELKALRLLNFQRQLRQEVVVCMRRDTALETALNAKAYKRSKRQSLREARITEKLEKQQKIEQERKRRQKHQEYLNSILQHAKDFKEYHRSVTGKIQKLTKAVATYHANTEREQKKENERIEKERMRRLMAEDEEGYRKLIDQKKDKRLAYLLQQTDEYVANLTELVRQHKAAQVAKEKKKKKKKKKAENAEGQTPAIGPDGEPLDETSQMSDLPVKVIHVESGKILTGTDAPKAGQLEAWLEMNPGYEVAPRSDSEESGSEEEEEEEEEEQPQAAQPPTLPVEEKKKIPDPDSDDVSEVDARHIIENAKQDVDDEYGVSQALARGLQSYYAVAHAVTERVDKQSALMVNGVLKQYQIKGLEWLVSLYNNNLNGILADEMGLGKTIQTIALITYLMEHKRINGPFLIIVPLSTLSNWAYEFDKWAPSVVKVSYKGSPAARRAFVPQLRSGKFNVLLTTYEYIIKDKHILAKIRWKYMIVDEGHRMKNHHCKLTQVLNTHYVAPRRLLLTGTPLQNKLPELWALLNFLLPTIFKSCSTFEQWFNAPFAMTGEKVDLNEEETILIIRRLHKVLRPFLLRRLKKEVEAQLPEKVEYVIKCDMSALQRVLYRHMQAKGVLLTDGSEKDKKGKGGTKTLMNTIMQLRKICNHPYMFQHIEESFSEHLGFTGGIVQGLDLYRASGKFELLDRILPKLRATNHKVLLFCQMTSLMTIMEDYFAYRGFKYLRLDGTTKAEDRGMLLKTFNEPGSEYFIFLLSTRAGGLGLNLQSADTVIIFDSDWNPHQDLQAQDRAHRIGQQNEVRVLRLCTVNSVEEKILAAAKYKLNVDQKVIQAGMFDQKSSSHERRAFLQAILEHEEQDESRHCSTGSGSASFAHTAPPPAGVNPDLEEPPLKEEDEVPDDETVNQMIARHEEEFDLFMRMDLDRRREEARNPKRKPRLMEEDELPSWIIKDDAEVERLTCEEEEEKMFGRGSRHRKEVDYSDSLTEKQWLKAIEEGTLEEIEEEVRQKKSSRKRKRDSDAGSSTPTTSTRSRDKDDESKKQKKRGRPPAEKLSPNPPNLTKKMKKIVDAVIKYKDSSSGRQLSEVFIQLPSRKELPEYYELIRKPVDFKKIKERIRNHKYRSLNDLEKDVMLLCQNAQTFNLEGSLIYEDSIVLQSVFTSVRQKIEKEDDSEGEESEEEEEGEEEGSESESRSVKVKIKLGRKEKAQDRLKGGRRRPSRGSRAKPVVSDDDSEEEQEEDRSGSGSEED
# [8] = Oral bioavailability in rat at 5 mg/kg; format: ADME, organism-based; conditions: in vivo
# [9] = Toxicity in rat assessed as hypocellularity of bone marrow with associated anemia and thrombocytopenia at 2 to 20 mg/kg,po QD consecutive for 14 days followed by 2 weeks recovery period; format: organism-based; conditions: in vivo, 336 h, dose 2-20 mg/kg, time 14 day
# Method in brief: (§2)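 Oral suspension given once daily for 14 consecutive days (rat 2, 6, 20 mg/kg; dog 2, 4, 6 mg/kg) in dose range-finding and GLP repeat-dose studies, GLP arms with an added 2-week recovery period; histopathology and clinical pathology findings recorded.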
# [10] = Tmax in mouse at 30 mg/kg,po; format: ADME, organism-based; conditions: in vivo
# [11] = Toxicity against BALB/c mouse plasma xenografted with human MV4-11 cells assessed as body weight loss at 60 mg/kg,po QD for 28 days; format: organism-based; conditions: in vivo, 672 h, time 28 day; method in brief: as §1
# [12] = AUC (0 to infinity) in dog at 2.5 mg/kg,po; format: ADME, organism-based, Canis lupus familiaris; set-up: dose 2.5 mg/kg, route po; conditions: in vivo
# [13] = Toxicity in rat assessed as GI mucosal ulceration at 2 to 20 mg/kg,po QD consecutive for 14 days followed by 2 weeks recovery period; format: organism-based; conditions: in vivo, 336 h, dose 2-20 mg/kg, time 14 day; method in brief: as §2
# [14] = target: T1, Peregrin; assay: Displacement of biotinylated JQ1 from BRPF1 bromodomain (unknown origin) incubated for 20 mins by AlphaLISA assay
# [15] = Cmax in dog at 2.5 mg/kg,po; format: ADME, organism-based, Canis lupus familiaris; set-up: dose 2.5 mg/kg, route po; conditions: in vivo
# [16] = Toxicity in dog assessed as degeneration of testicular seminiferous epithelium at 2 to 6 mg/kg,po QD consecutive for 14 days followed by 2 weeks recovery period; format: organism-based, Canis lupus familiaris; conditions: in vivo, 336 h, dose 2-6 mg/kg, time 14 day; method in brief: as §2
# [17] = test system: MV4-11; assay: Antitumor activity against human MV4-11 cells xenografted in BALB/c mouse assessed as tumor growth inhibition at 30 mg/kg,po BID for 28 days; format: functional; conditions: MV4-11, 672 h, time 28 day, read-out: TGI
# Method in brief: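 Single-agent efficacy in MV-4-11 AML mouse xenograft. Tumor volume (mm3) and percent body-weight change were tracked over the treatment days.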
# [18] = Total clearance in dog at 0.5 mg/kg,iv; format: ADME, organism-based, Canis lupus familiaris; conditions: in vivo
# [19] = test system: MV4-11; assay: In vivo inhibition of BRD4 in human MV4-11 cells xenografted in BALB/c mouse assessed as reduction in cellular MYC mRNA expression level in plasma at 15 mg/kg,sc BID and measured for 8 to 12 hrs by PCR anlaysis; format: functional, organism-based; conditions: time 8-12 hrs
# Method in brief: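 Pharmacodynamic study in MV-4-11 AML mouse xenograft. Dosing was 15 mg/kg subcutaneous twice daily. At 4, 8 and 12 h after the second dose, MYC mRNA was measured against vehicle, and compound levels were measured in plasma and tumor. Free plasma concentration was estimated alongside total levels.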
structure (smiles),measurement,setting,value
Cc1noc2c1-c1ccccc1C(c1ccc(Cl)cc1)=N[C@H]2CC(N)=O [PELABRESIB],Activity,[1],Non-Toxic
same,AUC(0-inf),[2],49 µM·h
same,Cmax,[3],1800 nM
same,pIC50,[4],< 4.70
same,Tmax,[5],108 min
same,half-life,[6],55.8 min
same,pIC50,[7],< 4.70
same,bioavailability,[8],76%
same,Activity,[9],Toxic
same,Tmax,[10],25.2 min
same,Activity,[11],Non-Toxic
same,AUC(0-inf),[12],28 µM·h
same,Activity,[13],Toxic
same,pIC50,[14],< 4.70
same,Cmax,[15],2900 nM
same,Activity,[16],Toxic
same,inhibition in vivo at 30 mg/kg,[17],80%
same,clearance,[18],1.83 mL/min/kg
same,inhibition,[19],inactive
